Data: ChEMBL document CHEMBL1135530, “Selective alpha4beta7 integrin antagonists and their potential as antiinflammatory agents” (J Med Chem, 2002)
Peptide text beside a SMILES is read from it.

Columns and labels:
Integrin alpha-4/beta-1 = Integrin alpha-4/beta-1 (Homo sapiens, UniProt P05556+P13612); assay: Inhibitory concentration affording 50% inhibition of alpha4-beta1 integrin binding to VCAM-1, using ELISA assay.; format: protein-complex assay
In short: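 α4β1 extracted from Ramos cell membranes (lectin chromatography, gel filtration in 1% octylglucoside), with 1 mM MnCl2 throughout. Wells coated with 4 µg/mL recombinant soluble human VCAM-1 (5 N-terminal Ig domains, from CHO cells) and blocked with 1% BSA. Inhibitor and receptor 2 h at 37 °C in Tris pH 7.4. Bound receptor detected with anti-β1 mAb 2D4.6, then HRP anti-mouse and TMB at 450 nm. IC50 at half-maximal absorbance.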

Integrin alpha-4/beta-7 = target: T1, Integrin alpha-4/beta-7 (Homo sapiens, UniProt P13612+P26010); assay: Ability to block the alpha4-beta7 integrin-MAdCAM-1 binding interaction using a protein ELISA format; format: protein-complex assay
T1 sequence (P13612 whole entry): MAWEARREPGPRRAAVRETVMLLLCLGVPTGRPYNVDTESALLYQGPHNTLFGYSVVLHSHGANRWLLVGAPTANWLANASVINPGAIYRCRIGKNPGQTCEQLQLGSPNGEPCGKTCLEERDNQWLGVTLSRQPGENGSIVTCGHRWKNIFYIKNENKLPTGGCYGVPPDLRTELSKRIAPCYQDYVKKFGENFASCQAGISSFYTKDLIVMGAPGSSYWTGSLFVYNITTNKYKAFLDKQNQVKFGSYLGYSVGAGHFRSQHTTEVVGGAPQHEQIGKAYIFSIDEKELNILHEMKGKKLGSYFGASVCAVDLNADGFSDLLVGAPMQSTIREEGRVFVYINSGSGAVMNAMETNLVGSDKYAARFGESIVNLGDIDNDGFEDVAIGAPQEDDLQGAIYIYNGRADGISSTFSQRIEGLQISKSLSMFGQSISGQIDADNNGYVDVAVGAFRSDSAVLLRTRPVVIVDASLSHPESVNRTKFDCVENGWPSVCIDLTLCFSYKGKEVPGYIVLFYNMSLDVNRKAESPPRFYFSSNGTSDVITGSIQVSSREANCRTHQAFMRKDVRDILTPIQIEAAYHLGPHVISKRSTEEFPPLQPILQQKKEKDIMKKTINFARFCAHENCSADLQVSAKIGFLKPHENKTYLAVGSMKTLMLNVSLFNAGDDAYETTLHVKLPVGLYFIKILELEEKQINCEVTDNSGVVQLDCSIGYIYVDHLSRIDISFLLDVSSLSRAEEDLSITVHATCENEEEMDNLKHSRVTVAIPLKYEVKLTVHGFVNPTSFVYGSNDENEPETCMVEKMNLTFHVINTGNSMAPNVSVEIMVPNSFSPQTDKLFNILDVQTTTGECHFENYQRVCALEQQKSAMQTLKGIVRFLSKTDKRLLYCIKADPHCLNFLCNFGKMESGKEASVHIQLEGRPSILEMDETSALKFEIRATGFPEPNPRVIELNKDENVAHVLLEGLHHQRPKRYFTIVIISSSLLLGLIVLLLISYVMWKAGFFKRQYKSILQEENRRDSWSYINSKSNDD
T1 sequence (P26010 whole entry): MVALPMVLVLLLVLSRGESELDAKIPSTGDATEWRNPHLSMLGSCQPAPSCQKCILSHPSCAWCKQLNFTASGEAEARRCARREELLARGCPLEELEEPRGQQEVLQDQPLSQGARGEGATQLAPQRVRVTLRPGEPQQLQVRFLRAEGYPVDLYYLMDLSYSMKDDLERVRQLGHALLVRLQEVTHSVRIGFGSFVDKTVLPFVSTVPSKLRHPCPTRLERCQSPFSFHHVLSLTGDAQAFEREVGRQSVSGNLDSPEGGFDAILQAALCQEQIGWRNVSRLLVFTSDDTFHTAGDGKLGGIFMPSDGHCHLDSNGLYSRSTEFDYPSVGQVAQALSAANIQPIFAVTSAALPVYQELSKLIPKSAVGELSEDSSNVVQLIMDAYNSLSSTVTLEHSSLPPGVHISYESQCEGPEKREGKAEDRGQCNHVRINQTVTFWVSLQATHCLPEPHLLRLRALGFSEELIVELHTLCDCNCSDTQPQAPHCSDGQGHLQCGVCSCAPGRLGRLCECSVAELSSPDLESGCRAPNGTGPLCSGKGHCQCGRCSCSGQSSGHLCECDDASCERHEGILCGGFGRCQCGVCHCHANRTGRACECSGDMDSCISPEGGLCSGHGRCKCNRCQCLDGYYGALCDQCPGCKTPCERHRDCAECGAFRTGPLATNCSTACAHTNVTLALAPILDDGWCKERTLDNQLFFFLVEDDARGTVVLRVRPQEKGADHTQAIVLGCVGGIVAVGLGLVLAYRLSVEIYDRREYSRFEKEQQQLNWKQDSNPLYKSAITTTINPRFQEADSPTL
In short: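 Plates coated overnight at 4 °C with anti-human α4 antibody 9F10 (2 µg/mL), blocked in Tris pH 7.5 buffer with 1 mM MnCl2, Tween-20 and 0.5% BSA, then loaded with α4β7 purified from transfected JY cells (2 µg/mL). Compounds (1 nM–200 µM final, triplicate) plus MAdCAM-1-Ig-HRP (1 µg/mL), 2 h room temperature. TMB read at 450 nm; IC50 at half-maximal absorbance.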

Sequence of Integrin alpha-4/beta-1 (P05556 whole entry, one chain of several, the tested form may be a part): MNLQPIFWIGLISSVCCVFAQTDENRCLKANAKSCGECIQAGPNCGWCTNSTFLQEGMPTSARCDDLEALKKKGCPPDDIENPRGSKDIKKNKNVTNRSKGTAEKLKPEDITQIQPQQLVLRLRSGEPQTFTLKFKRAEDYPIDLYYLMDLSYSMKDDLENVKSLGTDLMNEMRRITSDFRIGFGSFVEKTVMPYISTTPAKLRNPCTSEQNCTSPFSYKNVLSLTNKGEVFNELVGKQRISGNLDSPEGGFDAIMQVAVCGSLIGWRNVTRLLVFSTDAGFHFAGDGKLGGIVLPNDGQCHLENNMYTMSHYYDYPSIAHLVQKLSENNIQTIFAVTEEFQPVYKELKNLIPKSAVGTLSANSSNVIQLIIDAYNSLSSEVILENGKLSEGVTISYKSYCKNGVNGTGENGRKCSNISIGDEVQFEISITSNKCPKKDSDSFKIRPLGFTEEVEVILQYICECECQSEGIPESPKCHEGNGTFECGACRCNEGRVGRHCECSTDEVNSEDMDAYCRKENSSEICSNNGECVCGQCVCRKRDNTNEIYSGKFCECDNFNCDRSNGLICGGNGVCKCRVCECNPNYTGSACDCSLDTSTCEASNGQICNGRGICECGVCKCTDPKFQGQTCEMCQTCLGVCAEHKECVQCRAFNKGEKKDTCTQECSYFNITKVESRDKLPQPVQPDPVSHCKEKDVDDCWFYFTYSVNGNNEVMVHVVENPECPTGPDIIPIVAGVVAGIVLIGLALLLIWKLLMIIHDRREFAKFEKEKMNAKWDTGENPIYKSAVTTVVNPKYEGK

SMILES | IC50 (Integrin alpha-4/beta-1) [µM] | IC50 (Integrin alpha-4/beta-7) [µM]
CC(C)C[C@@H]1NC(=O)[C@H]([C@@H](C)O)NC(=O)[C@H](CC(N)=O)NC(=O)[C@H](CO)NC(=O)[C@H](CCCNC(=N)N)NC(=O)[C@@H](N)CSSC[C@@H](C(N)=O)NC1=O | 88 | 175
CC[C@H](C)[C@@H]1NC(=O)[C@H]([C@@H](C)O)NC(=O)[C@H](CC(=O)O)NC(=O)[C@H](CO)NC(=O)[C@H](CCCNC(=N)N)NC(=O)[C@@H](N)CSSC[C@@H](C(N)=O)NC1=O | 25 | 1.8
CC(C)C[C@@H]1NC(=O)[C@H](C)NC(=O)[C@H](CC(=O)O)NC(=O)[C@H](CO)NC(=O)[C@H](CCCN=C(N)N)NC(=O)[C@@H](N)CSSC[C@@H](C(N)=O)NC1=O (HELM PEPTIDE1{C.R.S.D.A.L.C.[am]}$PEPTIDE1,PEPTIDE1,1:R3-7:R3$$$V2.0) | 60 | 10
CC(C)[C@@H]1NC(=O)[C@H]([C@@H](C)O)NC(=O)[C@H](CC(=O)O)NC(=O)[C@H](CO)NC(=O)[C@H](CCCNC(=N)N)NC(=O)[C@@H](N)CSSC[C@@H](C(N)=O)NC1=O | 59 | 4.5
CSCC[C@H](N)C(=O)N[C@@H](CC(=O)O)C(=O)N[C@H]1CSSC[C@@H](C(=O)NCC(=O)N[C@@H](CCC(=O)O)C(N)=O)NC(=O)[C@H](CC(C)C)NC(=O)[C@H]([C@@H](C)O)NC(=O)[C@H](CC(=O)O)NC(=O)[C@H](CO)NC(=O)[C@H](CCCNC(=N)N)NC1=O (HELM PEPTIDE1{M.D.C.R.S.D.T.L.C.G.E.[am]}$PEPTIDE1,PEPTIDE1,3:R3-9:R3$$$V2.0) | 4.2 | 0.19
CSCC[C@H](N)C(=O)N[C@@H](CC(=O)O)C(=O)N[C@H]1CSSC[C@@H](C(N)=O)NC(=O)[C@H](CC(C)C)NC(=O)[C@H]([C@@H](C)O)NC(=O)[C@H](CC(=O)O)NC(=O)[C@H](CO)NC(=O)[C@H](CCCN=C(N)N)NC1=O (HELM PEPTIDE1{M.D.C.R.S.D.T.L.C.[am]}$PEPTIDE1,PEPTIDE1,3:R3-9:R3$$$V2.0) | 11.8 | 0.64
C[C@@H](O)[C@@H]1NC(=O)[C@H](CC(=O)O)NC(=O)[C@H](CO)NC(=O)[C@H](CCCN=C(N)N)NC(=O)[C@@H](N)CSSC[C@@H](C(N)=O)NC(=O)CNC1=O | > 100 | 11
C[C@@H]1NC(=O)[C@H]([C@@H](C)O)NC(=O)[C@H](CC(=O)O)NC(=O)[C@H](CO)NC(=O)[C@H](CCCN=C(N)N)NC(=O)[C@@H](N)CSSC[C@@H](C(N)=O)NC1=O (HELM PEPTIDE1{C.R.S.D.T.A.C.[am]}$PEPTIDE1,PEPTIDE1,1:R3-7:R3$$$V2.0) | 40 | 23
CC(C)C[C@@H]1NC(=O)[C@H](C(C)C)NC(=O)[C@H](CC(=O)O)NC(=O)[C@H](CO)NC(=O)[C@H](CCCN=C(N)N)NC(=O)[C@@H](N)CSSC[C@@H](C(N)=O)NC1=O | 13 | 0.84
C[C@@H](O)[C@@H]1NC(=O)[C@H](CC(=O)O)NC(=O)[C@H](CO)NC(=O)[C@H](CCCNC(=N)N)NC(=O)[C@@H](N)CSSC[C@@H](C(N)=O)NC(=O)[C@@H]2CCCN2C1=O | 37 | 40
CC(C)C[C@@H]1NC(=O)[C@H]([C@@H](C)O)NC(=O)[C@H](C)NC(=O)[C@H](CO)NC(=O)[C@H](CCCN=C(N)N)NC(=O)[C@@H](N)CSSC[C@@H](C(N)=O)NC1=O (HELM PEPTIDE1{C.R.S.A.T.L.C.[am]}$PEPTIDE1,PEPTIDE1,1:R3-7:R3$$$V2.0) | > 100 | > 100
CC(C)C[C@@H]1NC(=O)[C@H]([C@@H](C)O)NC(=O)[C@H](CC(=O)O)NC(=O)[C@H](CO)NC(=O)[C@H](CCCNC(=N)N)NC(=O)[C@@H](N)CSSC[C@@H](C(N)=O)NC1=O | 4.2 | 0.12
CC(C)C[C@@H]1NC(=O)[C@H]([C@@H](C)O)NC(=O)[C@H](CC(=O)O)NC(=O)[C@H]([C@@H](C)O)NC(=O)[C@H](CCCN=C(N)N)NC(=O)[C@@H](N)CSSC[C@@H](C(N)=O)NC1=O | 7.4 | 2.1

Compounds with a lower IC50 (Integrin alpha-4/beta-1), results first:

IC50 (Integrin alpha-4/beta-1) [µM] | IC50 (Integrin alpha-4/beta-7) [µM] | SMILES
3.8 | 0.11 | CC(C)C[C@@H]1NC(=O)[C@H]([C@@H](C)O)NC(=O)[C@H](CC(=O)O)NC(=O)[C@H](CO)NC(=O)[C@H](CCCNC(=N)N)NC(=O)[C@@H](N)CSSC[C@@H](C(=O)NCC(N)=O)NC1=O (HELM PEPTIDE1{C.R.S.D.T.L.C.G.[am]}$PEPTIDE1,PEPTIDE1,1:R3-7:R3$$$V2.0)
1.1 | 0.39 | CC(C)C[C@@H]1NC(=O)[C@H]([C@@H](C)O)NC(=O)[C@H](CC(=O)O)NC(=O)[C@H](CO)NC(=O)[C@H](Cc2cnc[nH]2)NC(=O)[C@@H](N)CSSC[C@@H](C(N)=O)NC1=O
3.6 | 2.2 | CC(C)C[C@@H]1NC(=O)[C@H]([C@@H](C)O)NC(=O)[C@H](CC(=O)O)NC(=O)[C@H](C)NC(=O)[C@H](CCCNC(=N)N)NC(=O)[C@@H](N)CSSC[C@@H](C(N)=O)NC1=O (HELM PEPTIDE1{C.R.A.D.T.L.C.[am]}$PEPTIDE1,PEPTIDE1,1:R3-7:R3$$$V2.0)
2.2 | 40 | CC(C)C[C@@H]1NC(=O)[C@H]([C@@H](C)O)NC(=O)[C@H](CC(N)=O)NC(=O)[C@H](CO)NC(=O)[C@H](CCCNC(=N)N)NC(=O)[C@@H](N)CSSC[C@@H](C(=O)O)NC1=O
0.009 | 0.13 | CC(C)C[C@@H]1NC(=O)[C@H]([C@@H](C)O)NC(=O)[C@H](CC(=O)O)NC(=O)[C@H](CO)NC(=O)[C@H](Cc2ccc(O)cc2)NC(=O)[C@@H](N)CSSC[C@@H](C(N)=O)NC1=O
2.8 | 1.1 | CC(C)C[C@@H]1NC(=O)[C@H]([C@@H](C)O)NC(=O)[C@H](CC(=O)O)NC(=O)[C@H](CO)NC(=O)[C@H](C)NC(=O)[C@@H](N)CSSC[C@@H](C(N)=O)NC1=O (HELM PEPTIDE1{C.A.S.D.T.L.C.[am]}$PEPTIDE1,PEPTIDE1,1:R3-7:R3$$$V2.0)
0.4 | 0.13 | CC(C)C[C@@H]1NC(=O)[C@H]([C@@H](C)O)NC(=O)[C@H](CC(=O)O)NC(=O)[C@H](CO)NC(=O)[C@H](CCCNC(=N)N)NC(=O)[C@@H](N)CSSC[C@@H](C(=O)O)NC1=O
3.2 | 2.2 | CSCC[C@@H]1NC(=O)[C@H](CCCN=C(N)N)NC(=O)[C@@H](N)CSSC[C@@H](C(N)=O)NC(=O)[C@H](CC(C)C)NC(=O)[C@H]([C@@H](C)O)NC(=O)[C@H](CC(=O)O)NC1=O
0.8 | 1.9 | CC(C)C[C@@H]1NC(=O)[C@H](CCCN=C(N)N)NC(=O)[C@@H](N)CSSC[C@@H](C(N)=O)NC(=O)[C@H](CC(C)C)NC(=O)[C@H]([C@@H](C)O)NC(=O)[C@H](CC(=O)O)NC1=O
0.05 | 0.55 | CC(C)C[C@@H]1NC(=O)[C@H]([C@@H](C)O)NC(=O)[C@H](CC(=O)O)NC(=O)[C@H](CO)NC(=O)[C@H](Cc2ccccc2)NC(=O)[C@@H](N)CSSC[C@@H](C(N)=O)NC1=O
